The test system of assay [1] is SK-OV-3. As to conditions: read-out: GI50 SRB assay SK-OV-3; ref [13]; cited from earlier work.
Assay [2] relates to NCI-H460. Conditions: read-out: GI50 SRB assay NCI-H460; ref [13]; cited from earlier work. For orientation: The SRB assay estimates cell density from bound dye.
The test system of assay [3] is DU-145 (prostate). As to conditions: read-out: GI50 SRB assay DU-145; ref [13]; cited from earlier work.
Assay [4] relates to MCF7-luc-GFP-mCherry breast tumor. As to the kind of experiment: Dynamic bioluminescence imaging. It counts as in vivo, SCID mice. Conditions: for Reduction in bioluminescence as compared to baseline or saline control: 4 h after injection, p<0.05.
Assay [5] shares this test system. The assay is described as follows: Histological. Conditions: 120 mg/kg; 48 h post treatment. The format is in vivo, SCID mice. Put shortly: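 The same MCF7-luc-GFP-mCherry tumour-bearing SCID mice were dosed ip at 120 mg/kg, or with saline. After the 48 h BLI session they were sacrificed and the tumours excised. Tumour cross-sections were stained with H&E, and necrotic (pink) regions were scored against viable (purple) regions relative to the saline control.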

Assay [6] concerns tubulin. As to conditions: read-out: Inhibition of tubulin polymerization IC50; ref [73]; cited from earlier work.
In assay [7] the test system is NCI-H460. As to the kind of experiment: SRB cytotoxicity assay, NCI-H460. It counts as cell-based, human. Conditions: read-out: GI50 SRB assay NCI-H460; average of n ≥ 3 independent determinations.
Assay [8] deals with SK-OV-3. The assay is described as follows: SRB cytotoxicity assay, SK-OV-3. Conditions: read-out: GI50 SRB assay SK-OV-3; average of n ≥ 3 independent determinations. The format is cell-based, human.
Assay [9] deals with tubulin. As to the kind of experiment: Inhibition of tubulin polymerization. The format is biochemical. Conditions: read-out: Inhibition of tubulin polymerization IC50; ± SD.
Assay [10] relates to DU-145 (prostate). As to the kind of experiment: SRB cytotoxicity assay, DU-145. It counts as cell-based, human. Conditions: read-out: GI50 SRB assay DU-145; average of n ≥ 3 independent determinations.

Where two headings read alike, the source gives them in different places. Bounds are passed on as bounds.

The values below come from paper PMC5308454 (MedChemComm, 2016).

On to `COc1ccc(/C=C\c2cc(OC)c(OC)c(OC)c2)cc1O` [CA4, combretastatin A-4], for which the GI50 with SK-OV-3 [1] is 5.06 nM; in the assay on NCI-H460 [2], 5 nM; in the assay on DU-145 (prostate) [3], 6.02 nM.

For the compound `COc1ccc(/C=C\c2cc(OC)c(OC)c(OC)c2)cc1OP(=O)(O)O` [CA4P, Combretastatin A-4P], the “Reduction in bioluminescence as compared to baseline or saline control” value in assay [4] (120 mg/kg ip single dose) is reported as “approximately 80%”. Further, the “Tumor necrosis (H&E) as compared with saline control” value in assay [5] is reported as “much more extensive necrosis”. Further, the IC50 in the assay on tubulin [6] is more than 20000 nM.

With `COc1cc(/C2=C/CCCCc3c2ccc(OC)c3OP(=O)([O-])[O-])cc(OC)c1OC.[Na+].[Na+]` [Compound 24], the “Bioluminescence intensity at 24 and 48 h versus baseline” value in [4] (120 mg/kg ip single dose, 24 and 48 h, p<0.005) is recorded as “remained significantly below baseline values”. In addition, in assay [4] (120 mg/kg ip single dose), the “Reduction in bioluminescence as compared to baseline or saline control” value is “approximately 80%”. Besides, the “Vascular shutdown evidenced by bioluminescence imaging” value in [4] (120 mg/kg, 4 h post administration, effect continued at 24 and 48 h) was “significant vascular shutdown”. In addition, in assay [5], the “Tumor necrosis (H&E) as compared with saline control” value is “much more extensive necrosis”.

For `COc1ccc2c(c1O)CCCC=C2c1cc(OC)c(OC)c(OC)c1` [KGP18], the GI50 in the assay on NCI-H460 [7] stood at 0.0418 nM; with SK-OV-3 [8], 0.0543 nM; in the assay on DU-145 (prostate) [10] it was 0.0249 nM. The half-maximal inhibitory concentration (IC50) in the assay on tubulin [9] came out at 1400 nM.

One may read the GI50 as the concentration that inhibits growth by half. A word on the IC50: it is the midpoint of a concentration-inhibition curve.
